# Assay results published in ChEMBL document CHEMBL1800027, “Imidazolopiperazines: hit to lead optimization of new antimalarial agents” (J Med Chem, 2011).
# What was measured:
# Plasmodium falciparum [1] = experiment: Antimalarial activity against Plasmodium falciparum 3D7 infected in human erythrocytes assessed as decrease in parasitemia after 72 hrs; format: functional, organism-based; conditions: 3D7, 72 h
# Plasmodium falciparum [2] = experiment: Antimalarial activity against Plasmodium falciparum W2 infected in human erythrocytes assessed as decrease in parasitemia after 72 hrs; format: functional, organism-based; conditions: W2, 72 h
# [3] = Cytotoxicity against human HuH7 cells; format: cell-based; conditions: Huh-7 cells, read-out: TC50 (the source's name)
# [4] = Selectivity index, ratio TC50 for human HuH7 cells to IC50 for Plasmodium falciparum; format: functional, Huh-7
# [5] = Selectivity index, ratio TC50 for human HeLa cells to IC50 for Plasmodium falciparum; format: functional
# [6] = Volume of distribution in male BALB/c mouse at 5 mg/kg, iv by LC/MS/MS analysis; format: ADME, organism-based; design: dose 5 mg/kg, route intravenous; conditions: in vivo
# How it was run: (§1)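 Male Balb/c mice, n = 3 per group, dosed iv via lateral tail vein at 5 mg/kg and 2 mL/kg. Vehicle 2.5 mg/mL in 75% PEG300/25% DSW, filtered. Six serial retro-orbital blood samples up to 24 h, heparinized plasma. Plasma extracted with acetonitrile/methanol (3:1) plus internal standard for LC/MS/MS (positive ESI, MRM). Noncompartmental analysis.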
# [7] = Clearance in male BALB/c mouse at 5 mg/kg, iv by LC/MS/MS analysis; format: ADME, organism-based; design: dose 5 mg/kg, route intravenous; conditions: in vivo; how it was run: as §1
# [8] = Half-life in male BALB/c mouse at 5 mg/kg, iv by LC/MS/MS analysis; format: ADME, organism-based; design: dose 5 mg/kg, route intravenous; conditions: in vivo; how it was run: as §1
# [9] = AUC (0 to infinity) in male BALB/c mouse at 5 mg/kg, iv by LC/MS/MS analysis; format: ADME, organism-based; design: time infinity, dose 5 mg/kg, route intravenous; conditions: plasma; how it was run: as §1
# Mus musculus [10] = experiment: Cmax in male BALB/c mouse at 20 mg/kg, po by LC/MS/MS analysis; format: ADME, organism-based; design: dose 20 mg/kg, route oral; conditions: in vivo
# How it was run: (§2)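 Male Balb/c mice, n = 3 per group, given 20 mg/kg orally at 8 mL/kg. Vehicle 2.5 mg/mL in 75% PEG300/25% DSW, filtered. Six serial retro-orbital blood samples up to 24 h, heparinized plasma. Plasma extracted with acetonitrile/methanol (3:1) plus internal standard; LC/MS/MS quantitation by positive ESI MRM. Noncompartmental analysis; values normalized to 30 mg/kg. F = (AUCpo·dose iv)/(AUCiv·dose po).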
# [11] = Tmax in male BALB/c mouse at 20 mg/kg, po by LC/MS/MS analysis; format: ADME, organism-based; design: dose 20 mg/kg, route oral; conditions: in vivo; how it was run: as §2
# Mus musculus [12] = experiment: AUC (0 to infinity) in male BALB/c mouse at 20 mg/kg, po by LC/MS/MS analysis; format: ADME, organism-based, Plasma; design: time infinity, dose 20 mg/kg, route oral; conditions: in vivo; how it was run: as §2
# [13] = Half life in male BALB/c mouse at 20 mg/kg, po by LC/MS/MS analysis; format: ADME, organism-based; design: dose 20 mg/kg, route oral; conditions: in vivo; how it was run: as §2
# [14] = Oral bioavailability in male BALB/c mouse at 20 mg/kg by LC/MS/MS analysis; format: ADME, organism-based; conditions: in vivo; how it was run: as §2
# [15] = Ratio of drug level in blood to plasma of female CD1 mouse; format: ADME; conditions: blood and plasma
# [16] = Ratio of drug level in blood to plasma of male BALB/c mouse; format: ADME; conditions: blood and plasma
# Plasmodium berghei [17] = experiment: Antimalarial activity against GFP-tagged Plasmodium berghei ANKA infected in NMRI mouse assessed as reduction in parasitemia at 30 mg/kg, po administered as single dose 24 hrs post infection measured 72 hrs post infection; format: functional; design: scale not given: the % may be the effect or the level left
# Plasmodium berghei [18] = experiment: Antimalarial activity against GFP-tagged Plasmodium berghei ANKA infected in NMRI mouse assessed as mouse survival at 30 mg/kg, po QD administered 24 hrs post infection for 3 days measured on day 30 post infection; format: functional
# Cytochrome P450 1A2 = target: T1, Cytochrome P450 1A2 (Homo sapiens, UniProt P05177); experiment: Inhibition of CYP 1A2; format: ADME
# T1 sequence (P05177 whole entry): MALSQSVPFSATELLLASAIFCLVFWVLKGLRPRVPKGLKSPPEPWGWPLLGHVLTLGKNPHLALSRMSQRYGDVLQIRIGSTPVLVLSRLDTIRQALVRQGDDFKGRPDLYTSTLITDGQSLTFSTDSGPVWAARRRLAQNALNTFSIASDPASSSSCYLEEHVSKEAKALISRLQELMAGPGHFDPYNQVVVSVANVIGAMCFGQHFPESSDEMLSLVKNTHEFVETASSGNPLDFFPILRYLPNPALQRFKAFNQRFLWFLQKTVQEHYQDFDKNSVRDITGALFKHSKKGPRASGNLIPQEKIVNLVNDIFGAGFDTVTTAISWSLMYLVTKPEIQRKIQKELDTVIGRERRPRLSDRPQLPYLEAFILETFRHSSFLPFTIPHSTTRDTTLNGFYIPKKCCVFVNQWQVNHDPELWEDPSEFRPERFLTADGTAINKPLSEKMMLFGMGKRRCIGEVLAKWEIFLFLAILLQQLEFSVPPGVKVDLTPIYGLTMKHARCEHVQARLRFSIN
# Cytochrome P450 2C19 = Cytochrome P450 2C19 (Homo sapiens, UniProt P33261); experiment: Inhibition of CYP 2C19; format: ADME
# Sequence of Cytochrome P450 2C19 (P33261 whole entry): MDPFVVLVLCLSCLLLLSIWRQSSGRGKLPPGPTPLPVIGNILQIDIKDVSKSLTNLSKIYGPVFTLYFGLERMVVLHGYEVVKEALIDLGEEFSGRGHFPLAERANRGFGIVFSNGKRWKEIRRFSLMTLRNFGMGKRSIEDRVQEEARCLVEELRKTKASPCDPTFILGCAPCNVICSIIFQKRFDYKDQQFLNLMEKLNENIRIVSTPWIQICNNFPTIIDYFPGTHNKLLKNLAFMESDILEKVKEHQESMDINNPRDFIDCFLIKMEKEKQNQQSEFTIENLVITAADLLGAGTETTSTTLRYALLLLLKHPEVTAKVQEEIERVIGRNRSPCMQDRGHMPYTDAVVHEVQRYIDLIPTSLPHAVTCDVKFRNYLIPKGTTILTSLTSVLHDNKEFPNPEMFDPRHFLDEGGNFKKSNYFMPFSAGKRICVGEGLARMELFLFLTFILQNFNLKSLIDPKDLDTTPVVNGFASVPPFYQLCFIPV
# Cytochrome P450 2C9 = Cytochrome P450 2C9 (Homo sapiens, UniProt P11712); experiment: Inhibition of CYP 2C9; format: ADME
# Sequence of Cytochrome P450 2C9 (P11712 whole entry): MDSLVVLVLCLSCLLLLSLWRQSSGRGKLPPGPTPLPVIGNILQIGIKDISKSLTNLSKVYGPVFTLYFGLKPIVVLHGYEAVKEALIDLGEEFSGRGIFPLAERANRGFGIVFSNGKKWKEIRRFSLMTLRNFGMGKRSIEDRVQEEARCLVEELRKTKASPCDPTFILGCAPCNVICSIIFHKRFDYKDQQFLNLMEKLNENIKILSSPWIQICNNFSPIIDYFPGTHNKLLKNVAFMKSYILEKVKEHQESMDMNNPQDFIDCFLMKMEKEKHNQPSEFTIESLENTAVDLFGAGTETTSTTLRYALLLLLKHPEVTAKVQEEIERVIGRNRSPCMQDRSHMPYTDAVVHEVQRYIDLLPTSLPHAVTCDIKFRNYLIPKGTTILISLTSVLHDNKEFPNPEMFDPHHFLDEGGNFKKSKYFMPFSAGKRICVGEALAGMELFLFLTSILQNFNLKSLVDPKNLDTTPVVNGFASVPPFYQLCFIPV
# Cytochrome P450 2D6 = Cytochrome P450 2D6 (Homo sapiens, UniProt P10635); experiment: Inhibition of CYP 2D6; format: ADME
# Sequence of Cytochrome P450 2D6 (P10635 whole entry): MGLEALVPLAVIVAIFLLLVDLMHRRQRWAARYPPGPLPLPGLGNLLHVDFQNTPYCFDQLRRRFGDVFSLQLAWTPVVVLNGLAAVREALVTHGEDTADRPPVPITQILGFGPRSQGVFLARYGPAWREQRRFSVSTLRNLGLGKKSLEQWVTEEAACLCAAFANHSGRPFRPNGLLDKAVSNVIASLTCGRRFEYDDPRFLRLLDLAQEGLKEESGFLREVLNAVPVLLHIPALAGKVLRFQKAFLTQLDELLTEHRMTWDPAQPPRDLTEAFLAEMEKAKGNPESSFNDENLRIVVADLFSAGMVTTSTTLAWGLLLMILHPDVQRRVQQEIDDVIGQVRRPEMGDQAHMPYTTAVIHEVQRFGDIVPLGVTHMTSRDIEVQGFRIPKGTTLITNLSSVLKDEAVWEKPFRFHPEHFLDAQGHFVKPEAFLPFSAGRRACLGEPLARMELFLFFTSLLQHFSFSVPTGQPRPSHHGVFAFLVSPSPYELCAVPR
# Cytochrome P450 3A4 = Cytochrome P450 3A4 (Homo sapiens, UniProt P08684); experiment: Inhibition of CYP 3A4; format: ADME
# Sequence of Cytochrome P450 3A4 (P08684 whole entry): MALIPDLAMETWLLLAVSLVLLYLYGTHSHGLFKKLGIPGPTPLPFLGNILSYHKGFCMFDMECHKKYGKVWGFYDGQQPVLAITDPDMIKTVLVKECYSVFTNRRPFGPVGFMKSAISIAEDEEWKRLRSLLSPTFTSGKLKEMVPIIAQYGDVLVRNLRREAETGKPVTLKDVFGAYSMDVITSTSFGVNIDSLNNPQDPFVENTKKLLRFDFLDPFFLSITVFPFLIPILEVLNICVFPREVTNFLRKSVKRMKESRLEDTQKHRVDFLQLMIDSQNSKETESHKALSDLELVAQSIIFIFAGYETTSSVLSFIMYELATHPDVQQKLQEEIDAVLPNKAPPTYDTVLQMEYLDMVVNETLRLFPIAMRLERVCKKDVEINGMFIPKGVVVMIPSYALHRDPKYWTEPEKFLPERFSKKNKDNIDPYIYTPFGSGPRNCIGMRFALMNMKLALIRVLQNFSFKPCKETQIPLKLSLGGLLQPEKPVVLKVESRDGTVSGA
# [19] = Cytotoxicity against human 293T cells; format: cell-based; conditions: HEK-293T cells, read-out: TC50 (the source's name)
# [20] = Cytotoxicity against mouse BAF3 cells; format: cell-based; conditions: read-out: TC50 (the source's name)
# [21] = Cytotoxicity against Cricetulus griseus CHO cells; format: cell-based; conditions: chinese hamster, read-out: TC50 (the source's name)
# [22] = Cytotoxicity against human Hep2 cells; format: cell-based; conditions: HEp-2 cells, read-out: TC50 (the source's name)
# [23] = Cytotoxicity against human HeLa cells; format: cell-based; conditions: read-out: TC50 (the source's name)
# [24] = Selectivity index, ratio TC50 for human 293T cells to IC50 for Plasmodium falciparum; format: functional
# [25] = Selectivity index, ratio TC50 for mouse BAF3 cells to IC50 for Plasmodium falciparum; format: functional
# [26] = Selectivity index, ratio TC50 for CHO cells to IC50 for Plasmodium falciparum; format: functional
# [27] = Selectivity index, ratio TC50 for human Hep2 cells to IC50 for Plasmodium falciparum; format: functional, HEp-2
# Salmonella typhimurium = experiment: Genotoxicity in Salmonella Typhimurium by Ames test; format: toxicity, organism-based; conditions: salmonella enterica subsp. enterica serovar typhimurium
# [28] = Genotoxicity in micronucleus assessed as arrest at cytokinesis stage by micronucleus assay
# [29] = target: Voltage-gated inwardly rectifying potassium channel KCNH2 (Homo sapiens, UniProt Q12809)
# Sequence of Voltage-gated inwardly rectifying potassium channel KCNH2 (Q12809 whole entry): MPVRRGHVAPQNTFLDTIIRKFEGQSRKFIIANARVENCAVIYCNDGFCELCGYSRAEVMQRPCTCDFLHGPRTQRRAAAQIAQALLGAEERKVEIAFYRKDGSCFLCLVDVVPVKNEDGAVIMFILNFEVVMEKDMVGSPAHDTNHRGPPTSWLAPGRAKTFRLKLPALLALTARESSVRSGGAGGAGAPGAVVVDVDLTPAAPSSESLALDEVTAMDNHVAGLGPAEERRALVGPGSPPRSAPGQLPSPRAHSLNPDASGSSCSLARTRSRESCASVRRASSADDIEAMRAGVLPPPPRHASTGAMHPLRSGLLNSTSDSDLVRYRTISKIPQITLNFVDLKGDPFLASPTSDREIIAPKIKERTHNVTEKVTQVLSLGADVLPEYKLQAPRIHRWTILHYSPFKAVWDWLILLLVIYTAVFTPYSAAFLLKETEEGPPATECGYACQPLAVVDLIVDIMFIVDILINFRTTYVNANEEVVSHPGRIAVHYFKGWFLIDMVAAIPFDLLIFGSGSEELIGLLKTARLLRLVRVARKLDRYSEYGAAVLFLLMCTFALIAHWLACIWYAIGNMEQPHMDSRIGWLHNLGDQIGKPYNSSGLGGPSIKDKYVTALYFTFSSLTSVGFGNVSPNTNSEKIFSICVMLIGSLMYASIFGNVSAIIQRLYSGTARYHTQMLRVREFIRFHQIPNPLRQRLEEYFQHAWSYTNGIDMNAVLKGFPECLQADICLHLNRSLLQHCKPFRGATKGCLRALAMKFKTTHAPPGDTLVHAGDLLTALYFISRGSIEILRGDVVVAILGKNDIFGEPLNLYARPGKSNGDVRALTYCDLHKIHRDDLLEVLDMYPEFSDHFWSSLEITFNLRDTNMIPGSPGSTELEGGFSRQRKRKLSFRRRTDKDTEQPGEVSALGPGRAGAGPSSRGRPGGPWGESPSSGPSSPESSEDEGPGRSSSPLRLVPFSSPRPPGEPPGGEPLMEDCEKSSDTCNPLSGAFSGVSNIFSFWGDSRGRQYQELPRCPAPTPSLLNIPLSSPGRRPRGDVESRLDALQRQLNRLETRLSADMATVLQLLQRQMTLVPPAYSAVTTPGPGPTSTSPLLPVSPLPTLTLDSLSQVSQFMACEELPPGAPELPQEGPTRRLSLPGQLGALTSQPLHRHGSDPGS
# [30] = pampa
# in vitro [31] = conditions: human, Caco-2
# in vitro [32] = conditions: human, Caco-2; remark: listed apart in the source
# in vitro [33] = conditions: mouse, microsomes
# in vitro [34] = conditions: rat, microsomes
# in vitro [35] = conditions: human, microsomes
# Plasmodium berghei [36] = experiment: Antimalarial activity against GFP-tagged Plasmodium berghei ANKA infected in NMRI mouse assessed as mouse survival at 30 mg/kg, po administered as single dose 24 hrs post infection measured 72 hrs post infection
# Plasmodium berghei [37] = experiment: Antimalarial activity against GFP-tagged Plasmodium berghei ANKA infected in NMRI mouse assessed as mouse survival at 100 mg/kg, po administered as single dose 24 hrs post infection measured on day 30 post infection
# Plasmodium berghei [38] = experiment: Antimalarial activity against GFP-tagged Plasmodium berghei ANKA infected in NMRI mouse assessed as reduction in parasitemia at 30 mg/kg, po QD administered 24 hrs post infection for 3 days measured on day 4 post infection; format: functional; design: scale not given: the % may be the effect or the level left
# Rattus norvegicus = experiment: Toxicity in rat assessed as adverse effect at 500 mg/kg; format: organism-based; design: dose 500 mg/kg; conditions: in vivo
structure (smiles),measurement,setting,value
CC(C)(N)C(=O)N1CCn2c(nc(-c3ccc(F)cc3)c2Nc2ccc(F)c(F)c2)C1,IC50,Plasmodium falciparum [1],44 nM
same,IC50,Plasmodium falciparum [2],36 nM
same,CC50,[3],> 12 µM
same,Selectivity Index,[4],>100
same,Selectivity Index,[5],>100
same,Vd,[6],14 L/kg
same,clearance,[7],27.7 mL/min/kg
same,half-life,[8],462 min
same,AUC(0-inf),[9],7 µM·h
same,Cmax,Mus musculus [10],1940 nM
same,Tmax,[11],1.67 h
same,AUC,Mus musculus [12],31.758 µM·h
same,half-life,[13],462 min
same,bioavailability,[14],76%
same,blood plasma ratio,[15],> 1
same,blood plasma ratio,[16],> 1
same,Activity,Plasmodium berghei [17],99.4%
same,Survival,Plasmodium berghei [18],17.7 days
same,IC50,Cytochrome P450 1A2,> 8.9 µM
same,IC50,Cytochrome P450 2C19,> 8.9 µM
same,IC50,Cytochrome P450 2C9,> 8.9 µM
same,IC50,Cytochrome P450 2D6,> 8.9 µM
same,IC50,Cytochrome P450 3A4,> 8.9 µM
same,CC50,[19],> 12 µM
same,CC50,[20],> 12 µM
same,CC50,[21],> 12 µM
same,CC50,[22],> 12 µM
same,CC50,[23],> 12 µM
same,Selectivity Index,[24],>100
same,Selectivity Index,[25],>100
same,Selectivity Index,[26],>100
same,Selectivity Index,[27],>100
same,Activity,Salmonella typhimurium,Non-toxic
same,Activity,[28],Non-toxic
same,IC50,[29],4.8 µM
same,permeability,[30],86%
same,Papp A→B,in vitro [31],0.14 ×10⁻⁶ cm/s
same,Papp B→A,in vitro [32],1.03 ×10⁻⁶ cm/s
same,hepatic extraction ratio,in vitro [33],0.17
same,hepatic extraction ratio,in vitro [34],0.12
same,hepatic extraction ratio,in vitro [35],0.39
same,Survival,Plasmodium berghei [36],7.7 days
same,Survival,Plasmodium berghei [37],17 days
CC(C)(N)C(=O)N1CCn2c(nc(-c3ccc(F)cc3)c2Nc2ccc(F)cc2)C1,IC50,Plasmodium falciparum [1],20 nM
same,IC50,Plasmodium falciparum [2],25 nM
same,CC50,[3],> 12 µM
same,Vd,[6],23.7 L/kg
same,clearance,[7],60 mL/min/kg
same,half-life,[8],372 min
same,AUC(0-inf),[9],3.44 µM·h
same,Cmax,Mus musculus [10],1800 nM
same,Tmax,[11],1.67 h
same,AUC,Mus musculus [12],17.894 µM·h
same,half-life,[13],540 min
same,bioavailability,[14],87%
same,Activity,Plasmodium berghei [38],99.6%
same,Survival,Plasmodium berghei [18],14 days
same,IC50,Cytochrome P450 1A2,> 8.9 µM
same,IC50,Cytochrome P450 2C19,> 8.9 µM
same,IC50,Cytochrome P450 2C9,> 8.9 µM
same,IC50,Cytochrome P450 2D6,> 8.9 µM
same,IC50,Cytochrome P450 3A4,> 8.9 µM
same,CC50,[19],> 12 µM
same,CC50,[20],> 12 µM
same,CC50,[21],> 12 µM
same,CC50,[22],> 12 µM
same,CC50,[23],> 12 µM
same,Activity,Rattus norvegicus,Non-toxic
same,permeability,[30],81%
same,Papp A→B,in vitro [31],3.05 ×10⁻⁶ cm/s
same,Papp B→A,in vitro [32],8.38 ×10⁻⁶ cm/s
same,Survival,Plasmodium berghei [36],7.7 days
